Assay [1] concerns P388. As to the kind of experiment: In vivo inhibitory activity against P388 murine leukemia cells and the ratio of medium survival time expressed as percent of untreated controls (%T/C) at dose of 50 mg/kg (7/7*). The assay is classed as functional, Mus musculus.
Assay [2] in a line: The capacity to stimulate NADH oxidation was determined. The assay is classed as functional. The essentials: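 Cell-free NADH oxidation in 1 mL of 0.05 M Tris-HCl, pH 7.2, with 100 µM compound (hydrochloride), 100 µM NADH and 1 unit/mL NADH dehydrogenase. NADH consumption started by adding the enzyme. Rate expressed as µmol/min.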
In assay [3] the test system is L1210. Briefly: Effective concentration against inhibition of L1210 mouse leukemia cells in tissue culture. The assay is classed as functional, cell-based. The essentials:
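L1210 mouse leukemia cells seeded at 0.05 × 10^6 cells/mL. Compounds, as hydrochlorides dissolved in 50% ethanol, added at four concentrations. Growth over 48 h measured by cellular protein content. EC50 taken as the concentration giving 50% inhibition of 48-h growth.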

In assay [4] the test system is P388. As to the kind of experiment: In vivo inhibitory activity against P388 murine leukemia cells and the ratio of medium survival time expressed as percent of untreated controls (%T/C) at dose of 12.5 mg/kg (7/7*). The assay is classed as functional, Mus musculus.
Assay [5] relates to P388. As to the kind of experiment: In vivo inhibitory activity against P388 murine leukemia cells and the ratio of medium survival time expressed as percent of untreated controls (%T/C) at dose of 25 mg/kg (7/7*). The assay is classed as functional, Mus musculus.
In assay [6] the test system is P388. Briefly: In vivo inhibitory activity against P388 murine leukemia cells and the ratio of medium survival time expressed as percent of untreated controls (%T/C) at doses of 6.25,3.12,1.56mg/kg (7/7*). The assay is classed as functional, Mus musculus.
The subject of assay [7] is P388. Briefly: In vivo inhibitory activity against P388 murine leukemia cells and the ratio of medium survival time expressed as percent of untreated controls (%T/C) at dose of 2.5 mg/kg (7/7*). The assay is classed as functional, Mus musculus.
In assay [8] the test system is P388. Briefly: In vivo inhibitory activity against P388 murine leukemia cells and the ratio of medium survival time expressed as percent of untreated controls (%T/C) at doses of 80,40,20mg/kg (7/7*). The assay is classed as functional, Mus musculus.
The test system of assay [9] is P388. As to the kind of experiment: In vivo inhibitory activity against P388 murine leukemia cells and the ratio of medium survival time expressed as percent of untreated controls (%T/C) at dose of 5 mg/kg (7/7*). The assay is classed as functional, Mus musculus.
Assay [10] has as its system P388. As to the kind of experiment: In vivo inhibitory activity against P388 murine leukemia cells and the ratio of medium survival time expressed as percent of untreated controls (%T/C) at dose of 10 mg/kg (7/7*). The assay is classed as functional, Mus musculus.
Assay [11] relates to P388. Briefly: In vivo inhibitory activity against P388 murine leukemia cells and the ratio of medium survival time expressed as percent of untreated controls (%T/C) at dose of 2.5 mg/kg (6/6*). The assay is classed as functional, Mus musculus.
The test system of assay [12] is P388. Briefly: In vivo inhibitory activity against P388 murine leukemia cells and the ratio of medium survival time expressed as percent of untreated controls (%T/C) at dose of 5 mg/kg (6/6*). The assay is classed as functional, Mus musculus.
In assay [13] the test system is P388. Briefly: In vivo inhibitory activity against P388 murine leukemia cells and the ratio of medium survival time expressed as percent of untreated controls (%T/C) at dose of 80 mg/kg (5/6*). The assay is classed as functional, Mus musculus.
Assay [14] deals with P388. As to the kind of experiment: In vivo inhibitory activity against P388 murine leukemia cells and the ratio of medium survival time expressed as percent of untreated controls (%T/C) at dose of 40 mg/kg (6/6*). The assay is classed as functional, Mus musculus.
The subject of assay [15] is P388. As to the kind of experiment: In vivo inhibitory activity against P388 murine leukemia cells and the ratio of medium survival time expressed as percent of untreated controls (%T/C) at dose of 10 mg/kg (6/6*). The assay is classed as functional, Mus musculus.
Assay [16] deals with P388. Briefly: In vivo inhibitory activity against P388 murine leukemia cells and the ratio of medium survival time expressed as percent of untreated controls (%T/C) at dose of 20 mg/kg (6/6*). The assay is classed as functional, Mus musculus.
The subject of assay [17] is P388. Briefly: In vivo inhibitory activity against P388 murine leukemia cells and the ratio of medium survival time expressed as percent of untreated controls (%T/C) at dose of 12.5 mg/kg (6/6*). The assay is classed as functional, Mus musculus.
Assay [18] has as its system P388. As to the kind of experiment: In vivo inhibitory activity against P388 murine leukemia cells and the ratio of medium survival time expressed as percent of untreated controls (%T/C) at dose of 6.25 mg/kg (6/6*). The assay is classed as functional, Mus musculus.
Assay [19] concerns P388. As to the kind of experiment: In vivo inhibitory activity against P388 murine leukemia cells and the ratio of medium survival time expressed as percent of untreated controls (%T/C) at dose of 25 mg/kg (6/6*). The assay is classed as functional, Mus musculus.
Assay [20] deals with P388. Briefly: In vivo inhibitory activity against P388 murine leukemia cells and the ratio of medium survival time expressed as percent of untreated controls (%T/C) at dose of 3.12 mg/kg (6/6*). The assay is classed as functional, Mus musculus.
The test system of assay [21] is P388. Briefly: In vivo inhibitory activity against P388 murine leukemia cells and the ratio of medium survival time expressed as percent of untreated controls (%T/C) at doses of 10,5,2,5 mg/kg (7/7*). The assay is classed as functional, Mus musculus.
The test system of assay [22] is P388. Briefly: In vivo inhibitory activity against P388 murine leukemia cells and the ratio of medium survival time expressed as percent of untreated controls (%T/C) at doses of 40,20mg/kg (7/7*). The assay is classed as functional, Mus musculus.
Assay [23] has as its system P388. As to the kind of experiment: In vivo inhibitory activity against P388 murine leukemia cells and the ratio of medium survival time expressed as percent of untreated controls (%T/C) at dose of 80 mg/kg (7/7*). The assay is classed as functional, Mus musculus.
In assay [24] the test system is P388. As to the kind of experiment: In vivo inhibitory activity against P388 murine leukemia cells and the ratio of medium survival time expressed as percent of untreated controls (%T/C) at dose of 3.78, 1.87 mg/kg (7/7*). The assay is classed as functional, Mus musculus.
Assay [25] deals with P388. Briefly: In vivo inhibitory activity against P388 murine leukemia cells and the ratio of medium survival time expressed as percent of untreated controls (%T/C) at dose of 7.5 mg/kg (7/7*). The assay is classed as functional, Mus musculus.
Assay [26] concerns P388. As to the kind of experiment: In vivo inhibitory activity against P388 murine leukemia cells and the ratio of medium survival time expressed as percent of untreated controls (%T/C) at dose of 15 mg/kg (7/7*). The assay is classed as functional, Mus musculus.
Assay [27] concerns P388. Briefly: In vivo inhibitory activity against P388 murine leukemia cells and the ratio of medium survival time expressed as percent of untreated controls (%T/C) at doses of 60,30mg/kg (7/7*). The assay is classed as functional, Mus musculus.

Molecules are shown by their SMILES. Values after ≈ are worked out from the molar mass of the structure shown.

The term T/C denotes the ratio of treated to control. What is called EC50 is the concentration needed to bring the measured effect to its halfway point. Take `O=C1c2ccccc2C(=O)c2c(NCCNCCO)ccc(O)c21`: the T/C came out at 127% in assay [1], 109% in assay [4], 117% in [5] and 100% in assay [6]. In assay [2], this molecule yielded an NADH oxidation of 28.9 µM/min. For the same molecule, it took 0.27 µg/mL (≈ 0.827 µM) to reach a half-maximal effect in [3] (EC50).

In the case of `N=C1c2ccccc2C(=O)c2c(NCCNCCO)ccc(O)c21`, the T/C in assay [7] is 120%; in assay [8] it was 160%; in [9] it was 130%; in assay [10], 150%. Besides, the NADH oxidn in assay [2] was 19.3 µM/min. In assay [3], this molecule gave an EC50 of 1.43 µg/mL (≈ 4.4 µM).

`COc1cccc2c1C(=N)c1c(O)ccc(NCCNCCO)c1C2=O` returned an EC50 in assay [3] of 2.8 µg/mL (≈ 7.88 µM).

As to `N=C1c2ccccc2C(=O)c2c(NCCN)ccc(O)c21`, the T/C was determined as 100% in assay [11]; 109% in [12]; 55% in assay [13]; 118% in assay [14]; 118% in [15]; 109% in assay [16]. The NADH oxidn in assay [2] worked out at 20.9 µM/min. The EC50 in [3] was 0.89 µg/mL (≈ 3.16 µM).

Turning to `O=C1c2ccccc2C(=O)c2c(NCCNCCO)ccc(NCCNCCO)c21` [AMETANTRONE], the T/C in assay [17] is recorded as 300%; in [18], 210%; in assay [19], 200%; in assay [20] it was 190%. In assay [2], this molecule yielded an NADH oxidation of 28.9 µM/min. The molecule also came in with an EC50 in [3] of 0.21 µg/mL (≈ 0.509 µM).

Regarding `CN(C)CCNc1ccc(O)c2c1C(=O)c1ccccc1C2=N`, the T/C is 92% in assay [21], 100% in assay [22] and 125% in assay [23]. In assay [2], the NADH oxidn stood at 17.7 µM/min. Also, a half-maximal effect in [3] (EC50) was put at 2.21 µg/mL (≈ 7.14 µM).

On to `CN(C)CCNc1ccc(O)c2c1C(=O)c1ccccc1C2=O`, for which the T/C is given as 91% in assay [24], 100% in [25], 109% in assay [26] and 117% in [27]. This molecule also displayed an NADH oxidation in [2] of 25.7 µM/min. This molecule yielded an EC50 in [3] of 0.33 µg/mL (≈ 1.06 µM).

With `NCCNc1ccc(O)c2c1C(=O)c1ccccc1C2=O`, in assay [2], the NADH oxidation was 25.7 µM/min. This molecule registered an EC50 in assay [3] of 0.24 µg/mL (≈ 0.85 µM).

The values are drawn from ChEMBL document CHEMBL1125231, “Synthesis, peroxidating ability, and antineoplastic evaluation of 1-[(aminoalkyl)amino]-4-hydroxy-10-imino-9-anthracenones” (J Med Chem, 1991).
